Source: PubChem
CHT block – inhibits the human high affinity choline transporter | Q9GZV3 | CHT-expressing cells, membrane potential dye, choline response; stronger effect = lower value | B-score at 10 µM | actives 0.86% (n = 310,000) | AID 488975;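 active = B-score over 3 SD under the library average, and starting fluorescence ratio not unusually high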;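 also: choline stimulus applied at its EC90 after an EC20 pre-addition; B-score computed on integrated fluorescence ratio after choline addition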
procasp7 counter – activates human procaspase-7, counter-screen for procaspase-3 activators | P55210 | recombinant procaspase-7, Ac-DEVD-pNA absorbance 405 nm; D23A/D198A/D206A triple mutant, cannot self-cleave; scale: DMSO 0, 5 µM enzyme 100 | activation, % at 8.5 µM | actives 0.093% (n = 330,000) | AID 463210;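 active = percent activation above the screen-wide mean plus 3 SD, cut at about 25% in these data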
Target sequence (P55210 whole entry D23A/D198A/D206A): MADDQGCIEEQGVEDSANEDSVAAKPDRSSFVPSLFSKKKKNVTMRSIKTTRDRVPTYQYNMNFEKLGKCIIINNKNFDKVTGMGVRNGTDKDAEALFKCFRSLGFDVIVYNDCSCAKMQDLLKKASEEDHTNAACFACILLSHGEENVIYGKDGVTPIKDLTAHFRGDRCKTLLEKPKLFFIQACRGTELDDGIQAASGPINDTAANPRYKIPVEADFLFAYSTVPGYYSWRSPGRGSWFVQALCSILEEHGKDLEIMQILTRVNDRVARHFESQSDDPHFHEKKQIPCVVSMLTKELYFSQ
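System: Uncleavable procaspase-7 mutant enzyme; Amount: 2 µM procaspase-7 mutant as dispensed; Schedule: 1 h compound preincubation, 2 h substrate cleavage, 25 °C; Measured by: 405 nm absorbance of p-nitroaniline; Evaluation: percent activation from buffer-corrected 0–120 min absorbance change; Control set: low DMSO alone, high DMSO plus 5 µM PC-7.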
CHT PAM – allosteric activators of human choline transporter CHT | Q9GZV3 | CHT-expressing cells, membrane potential dye, choline EC20; stronger effect = higher value; LV-AA mutant CHT in HEK293 cells | B-score at 10 µM | actives 0.49% (n = 310,000) | AID 488977;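 active = initial fluorescence not abnormally high and integrated response B-score, plate-corrected, over 3 SD above library mean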
procasp3 activ – procaspase-3 (human) activation | P42574 | recombinant procaspase-3 D3A, Ac-DEVD-pNA absorbance 405 nm | activation, % at 8.5 µM | actives 0.11% (n = 330,000) | AID 463141;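 active = activation above the mean of all tested compounds plus 3 SD, cut at about 21% in these data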
Target sequence (P42574 whole entry D9A/D28A/D175A): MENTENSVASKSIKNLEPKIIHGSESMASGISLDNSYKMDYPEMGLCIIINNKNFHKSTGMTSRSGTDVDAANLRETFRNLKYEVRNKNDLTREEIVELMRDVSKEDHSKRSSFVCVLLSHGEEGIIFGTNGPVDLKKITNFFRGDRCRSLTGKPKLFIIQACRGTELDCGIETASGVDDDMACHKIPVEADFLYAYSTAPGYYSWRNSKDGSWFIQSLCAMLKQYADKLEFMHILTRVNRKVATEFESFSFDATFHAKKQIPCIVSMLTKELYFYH
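Assay system – Procaspase-3 D3A mutant, all three cleavage aspartates alanine · Controls – DMSO-only low control, 5 µM PC-3 D3A high control · Schedule – 1 h compound preincubation, 2 h substrate hydrolysis at 25 °C · Signal – 405 nm absorbance of p-nitroaniline, reads at 0 and 120 min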
CHT act confirm – human CHT activation, confirmatory screen; CHT-expressing cells, membrane potential dye fluorescence (FDSS); % of choline EC20–EC90 response window; HEK293 expressing CHT LV-AA mutant; choline added at its EC20; AID 504833; actives 91% (n = 2,500); shares compounds with CHT PAM; activation, % at 10 µM;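 active = primary screen active, with duplicate mean activation above negative control mean plus 3 SD, cut at about 11% in these data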
HEK293 MP dye – counter-screen for CHT activators: effect in parental HEK293 cells | membrane potential dye fluorescence (FDSS); measured after EC20 choline addition | actives 62% (n = 2,500) | shares compounds with CHT PAM | AID 623908 | ratio readout change at 10 µM, hits read low;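 active = duplicate-averaged ratio beyond 3 SD from buffer wells, up or down, though filed actives are nearly all decreases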
Of the large screens only hits and unclear results are named; the others gave an inactive call (follow-up assays come after a bar, where shown). Compounds with a hit are over-represented: about 1.3% of the library has one in this group of screens.

COC(=O)c1ccc(OCCN2CCCCCC2)cc1	none
N=C1C(c2nc3ccccc3[nH]2)=C(O)CN1NC(=O)COc1cccc(F)c1	none
CCOc1ccc(/C=C2\SC(=S)N(CCC(=O)Nc3ccccc3C(=O)O)C2=O)cc1	none
Cc1ccc(-c2cn(-c3ccc(OC(F)F)cc3)c3[n+]2CCCCC3)cc1	none | CHT act confirm 57.1 | HEK293 MP dye inactive
COc1cc(OC)c(-c2nc3cnccc3n2C)cc1OC	CHT PAM 6.59 | CHT act confirm 54.6 | HEK293 MP dye -53.3
CCOC(=O)c1c(NC(=O)CSc2nc3ccccc3o2)sc(C(C)=O)c1C	CHT PAM 9.07 | CHT act confirm 11.8 | HEK293 MP dye inactive
Cc1ccc2ccc3ccc(C)nc3c2n1	CHT PAM 10.5 | CHT act confirm 67.4 | HEK293 MP dye -75.1
O=[N+]([O-])c1cc(Cl)ccc1-c1nc(-c2ccncc2)no1	none
COc1ccc(C2=NCCc3cc(OC)c(OC)cc32)cc1	CHT PAM 7.5 | CHT act confirm 27 | HEK293 MP dye -92
Cc1csc2cc(-c3cccc([N+](=O)[O-])c3)c(-c3cccc([N+](=O)[O-])c3)c[n+]12	CHT PAM 9.3 | CHT act confirm 85.8 | HEK293 MP dye -87.1
Cn1c(=O)c2c(nc(CN3CCC(C(N)=O)CC3)n2CCc2ccccc2)n(C)c1=O	none
CCN(CC)CCNC(=S)Nc1ccc2nc(N3CCN(C)CC3)cc(C)c2c1	none | CHT act confirm 45 | HEK293 MP dye -24
CC(=O)c1ccc(N(CC(=O)NC2CCCCC2)C(=O)CNC(=O)c2cccs2)cc1	none
CC(C)(C)Nc1c2ccccc2nc2ccccc12	none | CHT act confirm 37 | HEK293 MP dye -57
COc1ccc(C(CCNCc2ccc(N(C)C)cc2)c2ccccc2)cc1 (stereo unspecified)	CHT PAM 7 | CHT act confirm inactive | HEK293 MP dye inactive
C=CCc1cccc2cc(C(=O)N3CCN(C(=O)c4ccccc4)CC3)c(=O)oc12	none
Cc1ccnc2nc(C(=O)OCC(=O)N(Cc3ccccc3)C(C)C)nn12	none (no result: CHT block, CHT PAM)
O=C(c1ccco1)n1c(=S)nc2ccccn21	none | CHT act confirm 33.7 | HEK293 MP dye -24.5
c1ccc2c(c1)N1CCCN=C1N2CCN1CCCCC1	CHT PAM 9.51 | CHT act confirm 30.8 | HEK293 MP dye -72.1
COc1ccc(N2C(=O)CC(N3CCN(S(=O)(=O)c4c(C)cc(C)cc4C)CC3)C2=O)cc1 (stereo unspecified)	none (no result: CHT block, CHT PAM)
O=C(N/N=C/C=C/c1cccc([N+](=O)[O-])c1)c1ccncc1	CHT PAM 7.87 | CHT act confirm 13.5 | HEK293 MP dye inactive
COc1ccc(CCNC(=O)c2noc(C)c2[N+](=O)[O-])cc1OC	none
Cc1ccc(NC(=O)C2CSC3(C)CCC(=O)N23)cc1S(=O)(=O)N1CCOCC1 (stereo unspecified)	none (no result: CHT block, CHT PAM)
Cc1cc(C)c2[nH]c(=O)c(C(c3nnnn3CC3CCCO3)N3CCCC(C)C3)cc2c1 (stereo unspecified)	CHT PAM 7.28 | CHT act confirm inactive | HEK293 MP dye inactive
O=C(O)CC1=C(O)C(=O)N(c2ccccc2)C1c1ccc(Cl)cc1 (stereo unspecified)	none
CCOC(=O)c1cnc2ccc(OCC)cc2c1N(C)Cc1ccccc1	CHT PAM 9.6 | CHT act confirm 41.2 | HEK293 MP dye inactive
N#Cc1nc(COc2ccccc2)oc1N1CCN(Cc2ccccc2)CC1	CHT PAM 9.95 | CHT act confirm 35.6 | HEK293 MP dye inactive
CCn1c(C)cs/c1=N\C(=S)Nc1ccccc1C	none
N#C/C(=N\Nc1c(Cl)cccc1Cl)C(=O)NN	CHT PAM 12 | CHT act confirm 19.1 | HEK293 MP dye -40.4
COc1ccc(CCNC(=O)C2CCN(Cc3nc(-c4cccc(Cl)c4)oc3C)CC2)cc1OC	none | CHT act confirm 29.9 | HEK293 MP dye -35.9
CCC(C)NC(=O)c1ccc(Cl)c(S(=O)(=O)Nc2ccccc2N2CCOCC2)c1 (stereo unspecified)	none (no result: CHT block, CHT PAM)
CCN(CC)S(=O)(=O)c1ccc(N2CCOCC2)c(NS(=O)(=O)c2ccc(C)cc2)c1	none
C=CCn1c(SCc2ccc(Cl)cc2)nc2c1c(=O)[nH]c(=O)n2C	none
CCCCCCn1c(CN2CCN(C)CC2)nc2c1c(=O)n(C)c(=O)n2C	CHT PAM 9.5 | CHT act confirm 61 | HEK293 MP dye -46
CN1CCc2c(sc(NC(=O)c3ccco3)c2C(N)=O)C1	none
COc1ccc(N(CC(=O)Nc2ccc(C)cn2)S(=O)(=O)c2c(C)noc2C)cc1	CHT PAM 6.59 | CHT act confirm inactive | HEK293 MP dye inactive
O=C(NCCNc1nccc(C(F)(F)F)n1)c1cccs1	none
Cn1ccnc1-c1ccc(-c2nccn2C)cc1	CHT PAM 10 | CHT act confirm 64 | HEK293 MP dye -76
Cc1ccc(N=Nc2c(=O)[nH]n3c(C)cc(C)nc23)cc1	none
O=[N+]([O-])c1ccc(Cl)c(-c2ccc(/C=N/n3cnnc3)o2)c1	none | CHT act confirm 39.1 | HEK293 MP dye -50.8
N#CC(C#N)=c1ccc2c(c1)NC1(CCCCC1)N=2	CHT PAM 6.4 | CHT act confirm 51 | HEK293 MP dye -64
Cc1ccc(-n2nc3c(=O)n(CC(=O)NCCc4ccccc4C)nc(C)c3c2C)cc1	none
Clc1ccc(CN2C3=NCCN3c3ccccc32)cc1Cl	none | CHT act confirm 23.2 | HEK293 MP dye inactive
CCc1nc2cccnc2n1-c1ccc(CC(=O)NCCOC)cc1	none
COc1ccc(C2C(C#N)=C(N)Oc3cc(N)ccc32)cc1 (stereo unspecified)	none (no result: procasp7 counter, procasp3 activ)
CC/C(=C/c1sc2ccccc2[n+]1CC)SC	CHT PAM 6.48 | CHT act confirm 50.5 | HEK293 MP dye inactive
CCN(CC)C(=O)Cn1ncc2c1-c1ccccc1OC2	none
CCN1CCN(c2cc(C)c3cc(NC(=S)NCc4cccs4)ccc3n2)CC1	none | CHT act confirm 21 | HEK293 MP dye -41
C#CCOCCOCCOCCNc1nc(N2CCN(C(=O)[C@H](CCCCN)n3cc([C@@H](N)C(C)CC)nn3)CC2)nc(N2CCN(C(=O)[C@H](CCCCN)n3cc([C@@H](N)CC(C)C)nn3)CC2)n1 (stereo partly specified)	CHT PAM 6.52 | CHT act confirm 38.1 | HEK293 MP dye -37.1
COc1ccccc1N1CCN(CCCCNC(=O)c2ccc3ccccc3c2)CC1	CHT PAM 7.6 | CHT act confirm 36 | HEK293 MP dye -21
Cc1sc2nc3ccc(NCc4ccco4)nn3c(=O)c2c1C	CHT PAM 6.58 | CHT act confirm 12.0 | HEK293 MP dye -36.5
O=C1/C(=C/c2ccccc2F)SC(=S)N1CCC(=O)N1CCCCC1CCO (stereo unspecified)	none
CN1CCN(c2ccccc2NC(=O)c2ccc(N3CCCC3)c([N+](=O)[O-])c2)CC1	none | CHT act confirm 18 | HEK293 MP dye -44
Cc1ccc(CNS(=O)(=O)c2c(C)[nH]c(C)c2C(=O)N2CCCCC2)cc1	none
CN(CC(=O)Nc1ccccc1C(F)(F)F)C(=O)c1ccc2c(=O)n3c(nc2c1)CCC3	none (no result: CHT block, CHT PAM)
